Data taken from ChEMBL document CHEMBL1154198, “Chemical genetics of Plasmodium falciparum” (Nature, 2010).

Legend:
Trypanosoma brucei = test: ST_JUDE: Cytotoxicity using luciferase to measure ATP as an indicator of the viability of Trypanosoma brucei; format: functional, organism-based
Plasmodium falciparum [1] = test: ST_JUDE: Cytotoxicity against Plasmodium falciparum W2; format: functional, organism-based
Leishmania major = test: ST_JUDE: Cytotoxicity using Alamar Blue to measure viability of Leishmania major; format: functional, organism-based
Summary of the method: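 L. major promastigotes; drug susceptibility read with Alamar Blue.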

Plasmodium falciparum [2] = test: ST_JUDE: Plasmodium falciparum 3D7 EC50 (uM) as measured by SYBR green dye; format: functional, organism-based
[3] = ST_JUDE: Cytotoxicity using luciferase to measure ATP as an indicator of the viability of human foreskin fibroblast cells (BJ); format: toxicity, cell-based
Plasmodium falciparum [4] = test: ST_JUDE: Cytotoxicity against Plasmodium falciparum 3D7; format: functional, organism-based
Summary of the method: (§1)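 Asexual P. falciparum grown in human erythrocytes, exposed to compounds for 72 h, and growth read as the DNA quantity in treated versus control cultures. Dose-response run at 12 concentrations from 10 μM to 5 nM.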

Plasmodium falciparum [5] = test: ST_JUDE: Cytotoxicity against Plasmodium falciparum V1/S; format: functional, organism-based
[6] = ST_JUDE: Cytotoxicity using luciferase to measure ATP as an indicator of the viability of human epithelial embryonic kidney cells (HEK293); format: toxicity, cell-based
Toxoplasma gondii = test: ST_JUDE: Growth inhibition of to Toxoplasma gondii, in human U-2OS cells, as measured by luciferase.; format: functional, organism-based; conditions: RH, U2OS
Summary of the method: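 T. gondii parasites engineered to express luciferase; drug sensitivity read by luminescence.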

[7] = ST_JUDE: Cytotoxicity using luciferase to measure ATP as an indicator of the viability of human Burkitt''s lymphoma lymphoblast cells (Raji); format: toxicity, cell-based
Plasmodium falciparum [8] = test: ST_JUDE: Cytotoxicity against Plasmodium falciparum K1; format: functional, organism-based; summary of the method: as §1
Plasmodium falciparum [9] = test: ST_JUDE: Cytotoxicity against Plasmodium falciparum Dd2; format: functional, organism-based
[10] = ST_JUDE: Cytotoxicity using luciferase to measure ATP as an indicator of the viability of human epithelial hepatocellular carcinoma cells (HepG2); format: toxicity, cell-based
Plasmodium falciparum [11] = test: ST_JUDE: Cytotoxicity against Plasmodium falciparum D10 transfected with yeast DHOD; format: functional, organism-based
Plasmodium falciparum [12] = test: ST_JUDE: Plasmodium falciparum K1 EC50 (uM) as measured by SYBR green dye; format: functional, organism-based
Plasmodium falciparum [13] = test: ST_JUDE: Cytotoxicity against Plasmodium falciparum SB-A6; format: functional, organism-based

SMILES	EC50 (Trypanosoma brucei)	EC50 (Plasmodium falciparum [1])	EC50 (Leishmania major)	EC50 (Plasmodium falciparum [2])	EC50 [3]	EC50 (Plasmodium falciparum [4])	EC50 (Plasmodium falciparum [5])	EC50 [6]	EC50 (Toxoplasma gondii)	EC50 [7]	EC50 (Plasmodium falciparum [8])	EC50 (Plasmodium falciparum [9])	EC50 [10]	EC50 (Plasmodium falciparum [11])	EC50 (Plasmodium falciparum [12])	EC50 (Plasmodium falciparum [13])
Nc1ccc(-c2nc3cc(-c4ccc5[nH]c(-c6ccc(N)cc6)nc5c4)ccc3[nH]2)cc1	2520 nM	77.9 nM	> 16400 nM	264 nM	> 38300 nM	221 nM	154 nM	> 38300 nM	> 21000 nM	> 38300 nM	201 nM	165 nM	8940 nM	120 nM	174 nM	108 nM
N=c1n(CCN2CCCCC2)c2ccccc2n1CC(O)c1ccc(Cl)c(Cl)c1 (stereo not given)	4120 nM	640 nM	> 22000 nM	186 nM	10400 nM	503 nM	1430 nM	16000 nM	11500 nM	21000 nM	617 nM	346 nM	6970 nM	1290 nM	238 nM	1270 nM
CCN1CCN(Cc2c(O)ccc3c(=O)c(Oc4ccccc4C(C)C)c(C(F)(F)F)oc23)CC1	> 22400 nM	41.8 nM	> 9980 nM	226 nM	> 23300 nM	223 nM	102 nM	> 23300 nM	> 12800 nM	> 23300 nM	69.6 nM	523 nM	> 23300 nM	247 nM	59.2 nM	335 nM
CCOc1cc2c(cc1OCC)C(c1cc(C)c(O)c(C)c1)NCC2 (stereo not given)	14800 nM	451 nM	> 22200 nM	1830 nM	> 52000 nM	1300 nM	868 nM	> 52000 nM	> 28500 nM	> 52000 nM	439 nM	420 nM	> 52000 nM	2770 nM	587 nM	3000 nM
CCCO/C(O)=C1\C(C)=NC2=C(C(=O)CC(c3ccc(OC)cc3)C2)C1c1ccccc1Cl (stereo not given)	5090 nM	88.9 nM	> 17900 nM	713 nM	> 41900 nM	373 nM	173 nM	> 41900 nM	> 22900 nM	> 41900 nM	160 nM	301 nM	> 41900 nM	188 nM	466 nM	167 nM
COc1ccc(C2CC3=NC(C)=C(C(=O)OC(C)C)C(c4ccccc4OC)C3=C(O)C2)cc1OC (stereo not given)	16400 nM	240 nM	> 19200 nM	1390 nM	> 44800 nM	711 nM	434 nM	> 44800 nM	11400 nM	> 44800 nM	396 nM	812 nM	> 44800 nM	637 nM	997 nM	367 nM
CCOc1ccc(/C=C/c2nc(=O)c3ccccc3o2)cc1	> 38300 nM	73.1 nM	> 17100 nM	188 nM	> 39900 nM	345 nM	601 nM	> 39900 nM	273 nM	> 39900 nM	392 nM	307 nM	> 39900 nM	> 10200 nM	128 nM	> 10200 nM
CCOC(=O)C1(Cc2ccc(Cl)cc2)CCN(Cc2ccccc2O)CC1	12300 nM	548 nM	> 24400 nM	457 nM	> 56900 nM	2000 nM	327 nM	> 56900 nM	> 31200 nM	> 56900 nM	194 nM	445 nM	> 56900 nM	559 nM	106 nM	549 nM
CCOC(=O)C1(Cc2cccc(C(F)(F)F)c2)CCN(Cc2ccccc2O)CC1	11700 nM	726 nM	> 17700 nM	389 nM	> 41300 nM	1330 nM	486 nM	> 41300 nM	> 22600 nM	> 41300 nM	368 nM	345 nM	> 41300 nM	743 nM	57.6 nM	858 nM
Oc1ccc(Br)cc1CN1CCN(Cc2ccccc2)CC1	> 26000 nM	848 nM	> 11600 nM	867 nM	> 27100 nM	1230 nM	582 nM	> 27100 nM	> 14900 nM	> 27100 nM	401 nM	776 nM	> 27100 nM	1750 nM	419 nM	2050 nM
CCOc1ccc(Nc2nc(NCc3ccccc3)c3ccccc3n2)cc1	5620 nM	> 10200 nM	8.8 nM	1150 nM	8410 nM	1140 nM	1070 nM	8670 nM	> 21700 nM	8220 nM	1440 nM	651 nM	4770 nM	1070 nM	1540 nM	305 nM
C=CCN1C=CC=C/C1=C\c1sc2ccccc2[n+]1CC	2670 nM	> 5540 nM	12.2 nM	2310 nM	> 21600 nM	1290 nM	2000 nM	> 21600 nM	> 11800 nM	2820 nM	1890 nM	920 nM	> 21600 nM	2920 nM	1440 nM	1600 nM
Oc1ccc(C2NCc3ccccc3-n3cccc32)cc1Cl (stereo not given)	> 44100 nM	1090 nM	> 19700 nM	1250 nM	> 46000 nM	1490 nM	360 nM	> 46000 nM	> 25200 nM	> 46000 nM	395 nM	1380 nM	> 46000 nM	1770 nM	357 nM	2350 nM
Cc1ccc(NC(=O)C2c3ccccc3C(=O)N(CC(C)C)C2c2cccs2)cc1C (stereo not given)	6310 nM	3810 nM	> 17600 nM	63.1 nM	> 41200 nM	208 nM	348 nM	> 41200 nM	> 22600 nM	> 41200 nM	182 nM	323 nM	> 41200 nM	182 nM	129 nM	232 nM
CC1=NC2=C(C(=O)CC(c3ccc(Cl)cc3)C2)C(c2ccc(F)cc2)/C1=C(\O)OC(C)C (stereo not given)	1560 nM	656 nM	> 17000 nM	775 nM	> 39800 nM	989 nM	821 nM	> 39800 nM	> 21800 nM	> 39800 nM	436 nM	1300 nM	> 39800 nM	649 nM	779 nM	460 nM
